Laboratory results published in ChEMBL document CHEMBL1155708, “Isoaurostatin, a novel topoisomerase inhibitor produced by Thermomonospora alba” (J Nat Prod, 2001).

Columns and labels:
[1] = Inhibition of wheat germ topoisomerase 1 assessed as conversion of supercoiled pBR322 DNA to relaxed form; design: species or system Triticum aestivum
Deoxyribonuclease-1 = Deoxyribonuclease-1 (Bos taurus, UniProt P00639); assay: Inhibition of bovine pancreas DNase 1 assessed as undigested supercoiled pBR322 DNA concentration
Sequence of Deoxyribonuclease-1 (P00639 whole entry): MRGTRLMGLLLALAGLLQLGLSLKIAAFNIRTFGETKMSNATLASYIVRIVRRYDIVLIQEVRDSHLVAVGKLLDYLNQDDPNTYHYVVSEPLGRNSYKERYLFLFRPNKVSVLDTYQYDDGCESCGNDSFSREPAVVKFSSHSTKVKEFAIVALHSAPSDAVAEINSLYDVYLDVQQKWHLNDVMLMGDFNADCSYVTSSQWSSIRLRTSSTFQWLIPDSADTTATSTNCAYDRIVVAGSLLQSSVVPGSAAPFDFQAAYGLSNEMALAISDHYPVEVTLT
Procedure, shortened: (§1)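 Restriction enzyme or nuclease activity followed as the remaining undigested supercoiled pBR322 DNA (or RNA) after reaction.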

DNA ligase = biological target: T1, DNA ligase (Enterobacteria phage T4, UniProt P00970); assay: Inhibition of T4 ligase from bacteriophage infected Escherichia coli assessed as ligation of supercoiled pBR322 DNA; design: species or system Tequatrovirus T4
T1 sequence (P00970 whole entry): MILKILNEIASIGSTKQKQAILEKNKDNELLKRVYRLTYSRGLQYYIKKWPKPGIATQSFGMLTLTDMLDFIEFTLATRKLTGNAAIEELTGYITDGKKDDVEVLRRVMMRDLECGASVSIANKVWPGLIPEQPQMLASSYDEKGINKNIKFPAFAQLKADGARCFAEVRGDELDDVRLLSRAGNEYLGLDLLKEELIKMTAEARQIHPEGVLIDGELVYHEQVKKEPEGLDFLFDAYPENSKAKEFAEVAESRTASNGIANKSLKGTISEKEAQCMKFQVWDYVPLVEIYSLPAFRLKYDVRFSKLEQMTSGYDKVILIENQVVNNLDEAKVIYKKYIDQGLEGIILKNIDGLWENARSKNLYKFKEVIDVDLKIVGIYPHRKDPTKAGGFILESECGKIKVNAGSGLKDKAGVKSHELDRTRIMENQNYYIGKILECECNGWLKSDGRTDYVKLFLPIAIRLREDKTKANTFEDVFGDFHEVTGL

[2] = biological target: T2, Type II restriction enzyme ScaI (Streptomyces caespitosus, UniProt O52691); assay: Inhibition of Streptomyces caespitosus Sca 1 assessed as undigested supercoiled pBR322 DNA concentration; procedure, shortened: as §1
T2 sequence (O52691 whole entry): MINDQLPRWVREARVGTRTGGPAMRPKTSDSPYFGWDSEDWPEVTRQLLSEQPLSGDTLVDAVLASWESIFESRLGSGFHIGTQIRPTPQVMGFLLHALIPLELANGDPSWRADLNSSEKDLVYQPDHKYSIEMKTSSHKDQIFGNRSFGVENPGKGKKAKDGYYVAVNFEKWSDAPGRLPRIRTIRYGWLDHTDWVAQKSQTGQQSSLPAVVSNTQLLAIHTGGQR

[3] = biological target: Type II restriction enzyme EcoRI (Escherichia coli, UniProt P00642); assay: Inhibition of Escherichia coli Eco R1 assessed as undigested supercoiled pBR322 DNA concentration; procedure, shortened: as §1
Sequence of Type II restriction enzyme EcoRI (P00642 whole entry): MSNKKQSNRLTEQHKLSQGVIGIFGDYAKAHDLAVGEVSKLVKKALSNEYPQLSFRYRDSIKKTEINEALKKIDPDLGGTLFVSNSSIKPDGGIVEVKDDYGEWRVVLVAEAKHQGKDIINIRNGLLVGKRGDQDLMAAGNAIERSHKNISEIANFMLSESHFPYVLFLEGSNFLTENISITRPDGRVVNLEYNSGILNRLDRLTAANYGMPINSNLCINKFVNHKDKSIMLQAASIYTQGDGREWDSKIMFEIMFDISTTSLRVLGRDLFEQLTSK

[4] = biological target: T3, Type II restriction enzyme HindIII (Haemophilus influenzae (strain ATCC 51907 / DSM 11121 / KW20 / Rd), UniProt P43870); assay: Inhibition of Haemophilus influenzae Hind 3 assessed as undigested supercoiled pBR322 DNA concentration; procedure, shortened: as §1
T3 sequence (P43870 whole entry): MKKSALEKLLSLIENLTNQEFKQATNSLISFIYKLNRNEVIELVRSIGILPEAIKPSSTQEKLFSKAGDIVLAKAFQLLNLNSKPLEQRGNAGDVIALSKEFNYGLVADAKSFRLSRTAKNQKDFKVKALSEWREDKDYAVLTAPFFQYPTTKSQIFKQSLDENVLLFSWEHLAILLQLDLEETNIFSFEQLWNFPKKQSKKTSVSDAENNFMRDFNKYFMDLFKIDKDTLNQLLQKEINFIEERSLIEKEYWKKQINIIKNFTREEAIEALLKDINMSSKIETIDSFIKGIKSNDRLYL

[5] = Inhibition of Arthrobacter luteus AluI assessed as undigested supercoiled pBR322 DNA concentration; design: species or system Cellulosimicrobium cellulans; procedure, shortened: as §1
[6] = biological target: T4, Deoxyribonuclease-2-alpha (Sus scrofa, UniProt O62855); assay: Inhibition of porcine spleen DNase 2 assessed as undigested supercoiled pBR322 DNA concentration; procedure, shortened: as §1
T4 sequence (O62855 whole entry): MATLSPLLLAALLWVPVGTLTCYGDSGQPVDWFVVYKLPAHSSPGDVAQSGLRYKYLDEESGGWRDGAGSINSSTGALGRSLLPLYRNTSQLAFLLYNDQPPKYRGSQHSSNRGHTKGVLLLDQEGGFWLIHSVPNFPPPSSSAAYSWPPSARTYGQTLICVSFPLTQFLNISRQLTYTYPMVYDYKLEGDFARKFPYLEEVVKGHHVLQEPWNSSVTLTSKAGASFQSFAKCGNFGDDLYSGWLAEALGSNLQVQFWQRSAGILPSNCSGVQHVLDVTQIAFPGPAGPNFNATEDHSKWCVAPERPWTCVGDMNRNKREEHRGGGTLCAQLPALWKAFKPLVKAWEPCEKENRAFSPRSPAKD

[7] = biological target: T5, DNA topoisomerase 2-alpha (Homo sapiens, UniProt P11388); assay: Inhibition human placenta topoisomerase 2 assessed as conversion of catenated kinetoplast DNA to minicircle monomer
T5 sequence (P11388 whole entry): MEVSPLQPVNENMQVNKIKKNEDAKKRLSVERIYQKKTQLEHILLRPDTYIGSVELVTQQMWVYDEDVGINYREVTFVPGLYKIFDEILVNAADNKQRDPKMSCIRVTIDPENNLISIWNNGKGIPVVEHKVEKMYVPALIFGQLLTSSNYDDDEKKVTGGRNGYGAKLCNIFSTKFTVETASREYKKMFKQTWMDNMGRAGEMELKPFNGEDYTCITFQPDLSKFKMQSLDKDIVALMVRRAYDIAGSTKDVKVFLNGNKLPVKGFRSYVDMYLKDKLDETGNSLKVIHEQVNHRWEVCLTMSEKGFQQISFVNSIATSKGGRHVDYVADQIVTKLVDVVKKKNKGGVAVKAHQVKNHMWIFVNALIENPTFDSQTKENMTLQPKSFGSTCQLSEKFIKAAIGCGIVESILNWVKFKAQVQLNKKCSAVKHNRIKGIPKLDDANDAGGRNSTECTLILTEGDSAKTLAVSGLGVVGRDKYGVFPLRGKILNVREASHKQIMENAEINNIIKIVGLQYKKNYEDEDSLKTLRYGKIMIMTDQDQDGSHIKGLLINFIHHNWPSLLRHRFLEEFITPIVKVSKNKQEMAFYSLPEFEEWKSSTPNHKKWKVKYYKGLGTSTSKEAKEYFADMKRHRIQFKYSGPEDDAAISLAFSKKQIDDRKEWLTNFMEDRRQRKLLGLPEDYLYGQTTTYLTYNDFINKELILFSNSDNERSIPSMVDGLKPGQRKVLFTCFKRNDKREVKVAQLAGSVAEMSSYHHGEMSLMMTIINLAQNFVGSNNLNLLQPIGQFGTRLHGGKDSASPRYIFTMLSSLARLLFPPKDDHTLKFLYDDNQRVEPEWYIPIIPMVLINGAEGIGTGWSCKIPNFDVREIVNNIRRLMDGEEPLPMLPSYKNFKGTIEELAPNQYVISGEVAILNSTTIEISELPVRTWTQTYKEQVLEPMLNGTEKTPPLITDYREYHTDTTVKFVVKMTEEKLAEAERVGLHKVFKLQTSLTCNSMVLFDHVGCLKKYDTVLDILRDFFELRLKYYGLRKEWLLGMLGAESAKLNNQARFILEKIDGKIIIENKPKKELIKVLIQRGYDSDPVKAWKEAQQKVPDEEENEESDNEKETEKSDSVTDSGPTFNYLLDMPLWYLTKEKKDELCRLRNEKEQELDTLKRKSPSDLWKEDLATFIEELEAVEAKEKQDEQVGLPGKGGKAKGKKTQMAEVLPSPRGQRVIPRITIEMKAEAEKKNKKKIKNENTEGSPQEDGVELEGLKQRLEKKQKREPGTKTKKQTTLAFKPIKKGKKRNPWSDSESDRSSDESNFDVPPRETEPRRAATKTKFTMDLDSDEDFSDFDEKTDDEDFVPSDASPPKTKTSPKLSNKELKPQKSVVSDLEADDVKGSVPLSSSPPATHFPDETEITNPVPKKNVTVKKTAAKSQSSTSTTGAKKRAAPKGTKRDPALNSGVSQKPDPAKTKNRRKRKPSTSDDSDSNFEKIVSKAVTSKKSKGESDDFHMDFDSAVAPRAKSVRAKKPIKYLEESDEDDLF
Procedure, shortened: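 Human placenta topoisomerase II decatenation followed as conversion of catenated kinetoplast DNA to minicircle monomers.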

[8] = biological target: T5, DNA topoisomerase 2-alpha; assay: Inhibition human placenta topoisomerase 2 assessed as conversion of supercoiled pBR322 DNA to relaxed form

SMILES | IC50 [1] | IC50 (Deoxyribonuclease-1) | IC50 (DNA ligase) | IC50 [2] | IC50 [3] | IC50 [4] | IC50 [5] | IC50 [6] | IC50 [7] | IC50 [8]
CC[C@@]1(O)C(=O)OCc2c1cc1n(c2=O)Cc2cc3ccccc3nc2-1 [CAMPTOTHECIN] | 3 µM | > 300 µM | > 300 µM | > 300 µM | > 300 µM | > 300 µM | > 300 µM | > 300 µM | – | –
COc1cccc2c1C(=O)c1c(O)c3c(c(O)c1C2=O)C[C@@](O)(C(=O)CO)C[C@@H]3O[C@H]1C[C@H](N)[C@H](O)[C@H](C)O1 [DOXORUBICIN] | > 200 µM | > 200 µM | > 200 µM | 25 µM | > 200 µM | 96 µM | 24 µM | > 200 µM | 1 µM | 1 µM
O=C1Oc2cc(O)ccc2/C1=C\c1ccc(O)cc1 [ISOAUROSTATIN] | 67 µM | > 400 µM | > 400 µM | > 400 µM | > 400 µM | > 400 µM | > 400 µM | > 400 µM | > 400 µM | > 400 µM
C=C1NC(=O)C(C)C(CCC(C)C(=O)/C=C/C(C)=C/CC(C)CCCCCCC)OC(=O)[C@H](CC(OS(=O)(=O)O)C(N)=O)NC(=O)[C@@H](C)CNC1=O (stereo partly drawn) [TOPOSTATIN] | 1 µM | > 250 µM | > 250 µM | 7 µM | > 250 µM | 17 µM | > 250 µM | > 250 µM | 4 µM | 4 µM
